Screening data deposited in PubChem BioAssay by The Scripps Research Institute Molecular Screening Center.
STAT3 act-1 – STAT3 signaling activation; actives 0.91% (n = 190,000); U3A cells, IL-6 STAT3-luciferase reporter, luminescence; 100% = signal with IL-6 EC80 alone; activation (% of control), % at 5.6 µM;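 active means activation above the screen-wide mean of compound activation plus 3 SD, cut at about 130% in these data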
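Material: human STAT1-deficient U3A cells with stable STAT3-luciferase reporter / Probe or stimulus: IL-6 stimulus at 33 ng/mL final / Schedule: 1 h compound pre-exposure, 6 h IL-6 stimulation, 37 °C / Technique: luminescence / Read-out basis: percent of IL-6-only median luminescence / Control set: IL-6-only high control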
STAT3 blocker – inhibitors of IL-6 induced STAT3 signaling. U3A cells, IL-6 STAT3-luciferase reporter, luminescence; host cell line lacks STAT1. inhibition, % at 5.5 µM. actives 0.89% (n = 190,000);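 active means inhibition above the mean inhibition across all screened compounds plus 3 SD, cut at about 44% in these data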
PERK inh – blocks human PERK kinase; Q9NZJ5; CHO PERK-DD fusion, SEAP luminescence translation reporter; inhibition, % at 5.6 µM; actives 0.17% (n = 220,000);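 active means inhibition above the mean inhibition of all tested compounds plus 3 SD, set separately per screening campaign, cut at about 2.9% in these data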;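 further: PERK kinase domain activated by AP20187 dimerizer at 100 nM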
STAT1 inh – STAT1 signaling inhibition | NIH 3T3 STAT1-luciferase reporter, IFN-gamma, luminescence | inhibition, % at 5.5 µM | actives 0.35% (n = 200,000);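 active means inhibition above a set limit, the mean inhibition across all tested compounds plus 3 SD, cut at about 34% in these data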
STAT3 act-2 – confirmation of STAT3 signaling activators; shares compounds with STAT3 act-1; U3A STAT3-luciferase reporter, IL-6 potentiation, luminescence; U3A cells lack STAT1; 100 means same as IL-6 alone; potentiation (% of control), % at 5.7 µM; actives 64% (n = 1,200); AID 1267;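 active means percent activation of the STAT3 luciferase reporter above a set limit taken from the earlier primary screen, cut at about 130% in these data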
NFkB act STAT3ct – counter-screen for STAT3 activators: NF-kappaB activation; shares compounds with STAT3 act-1; human cells, NF-kappaB reporter activation; activation (% of control), % at 5.7 µM; actives 11% (n = 1,200); AID 1309; in the data active means activation above about 120%;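 further: reporter induced by TNF-alpha stimulation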
STAT1 act STAT3c – STAT1 activation in STAT3 activator counter-screen; shares compounds with STAT3 act-1; NIH 3T3 STAT1-luciferase reporter, IFN-gamma, luminescence; activation (% of control), % at 5.7 µM; actives 13% (n = 1,200); AID 1318;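 active means activation above the solvent-only control well mean plus 3 SD, set per screening run, cut at about 120% in these data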
Large screens that a line does not name were inactive (follow-up assays come after a bar, where shown). An excerpt weighted towards active compounds, which were near 1.8% of everything screened.

Cn1c(=O)c(-c2cc(Br)ccc2N)nc2ccccc21	STAT3 act-1 164 | STAT3 act-2 155 | NFkB act STAT3ct inactive | STAT1 act STAT3c inactive
Cc1cc(C)c2c(N)c(-c3nc4ccccc4[nH]3)sc2n1	STAT3 act-1 171 | STAT3 act-2 182 | NFkB act STAT3ct inactive | STAT1 act STAT3c inactive
O=C1CN(C(=O)c2ccc(Br)o2)C(c2ccccc2)c2cc(Br)ccc2N1 (stereo not given)	STAT3 act-1 142 | STAT3 act-2 139 | NFkB act STAT3ct inactive | STAT1 act STAT3c inactive
Cc1scc(C(=O)N2CCN(c3ccc(Cl)cc3)CC2)c1C	none
Cc1csc2c(=O)sc(NC(=O)c3cccs3)nc12	none (no result: STAT3 act-1, STAT3 blocker, STAT1 inh)
O=S(=O)(Nc1nc2ccccc2nc1N1CCc2ccccc2C1)c1ccc(Cl)cc1	STAT3 act-1 136 | STAT3 act-2 inactive | NFkB act STAT3ct inactive | STAT1 act STAT3c inactive
Cc1cc(C(F)F)nn1CC(=O)NC1C(=O)N2C(C(=O)O)=C(CSc3nnnn3C)CSC12 (stereo not given)	none
COc1ccccc1-c1cc(C(=O)N/N=C/c2cccs2)c2ccccc2n1	STAT3 act-1 139 | STAT3 act-2 138 | NFkB act STAT3ct inactive | STAT1 act STAT3c inactive
CC(C)c1ccc(C2C(C#N)=C(N)N3C(=C2C#N)Sc2ccccc23)cc1 (stereo not given)	none
COc1ccc(NC(=S)Nc2ccc(S(N)(=O)=O)cc2)c(OC)c1	STAT3 act-1 136 | STAT3 act-2 inactive | NFkB act STAT3ct inactive | STAT1 act STAT3c inactive
COc1ccccc1-c1nnc2n1N=C(c1ccc(O)c(O)c1)CS2	STAT3 act-1 136 | STAT3 act-2 inactive | NFkB act STAT3ct 160 | STAT1 act STAT3c 125
CN1CCN(C(=O)CNc2ccc(C(F)(F)F)cc2[N+](=O)[O-])CC1	STAT3 act-1 162 | STAT3 act-2 157 | NFkB act STAT3ct inactive | STAT1 act STAT3c inactive
CCCc1cc(=O)[nH]c(SCC(=O)c2c[nH]c3ccccc23)n1	STAT3 act-1 143 | STAT3 act-2 inactive | NFkB act STAT3ct inactive | STAT1 act STAT3c inactive
COc1ccc(Cl)cc1-c1nc(-c2ccc(NC(=O)c3cccs3)cc2)no1	none
COc1ccc(CCNC(=O)C2CC(c3ccccc3[N+](=O)[O-])=NO2)cc1 (stereo not given)	none
CC(=O)Nc1nc(-c2ccc(Cl)cc2)nc(C)c1C(C)=O	STAT3 act-1 137 | STAT3 act-2 inactive | NFkB act STAT3ct inactive | STAT1 act STAT3c inactive
C=CCn1c(COc2ccc(CC)cc2)nnc1SC/C(O)=C(\C#N)c1nc2ccccc2[nH]1	STAT3 act-1 160 | STAT3 act-2 150 | NFkB act STAT3ct inactive | STAT1 act STAT3c inactive
CCN(CC)C(=O)NC1CCCCCCC1	none
COc1cc(C(=O)Nc2ccc(C)cn2)c([N+](=O)[O-])cc1OC	none
COC(=O)c1cc2c(s1)-c1ccccc1CC2	STAT3 act-1 164 | STAT3 act-2 150 | NFkB act STAT3ct inactive | STAT1 act STAT3c 126
COC(=O)c1n[nH]c2ccccc12	STAT3 act-1 160 | STAT3 act-2 154 | NFkB act STAT3ct inactive | STAT1 act STAT3c inactive
Cc1cc(C)nc(SCSc2nc(C)cc(C)n2)n1	none
CCn1c(SCC(=O)N/N=C/C=C\c2ccccc2[N+](=O)[O-])nnc1-c1ccccc1	STAT3 act-1 142 | STAT3 act-2 150 | NFkB act STAT3ct inactive | STAT1 act STAT3c inactive
CCOc1ccccc1C1CC(c2cccs2)=NN1S(C)(=O)=O (stereo not given)	STAT3 act-1 137 | STAT3 act-2 147 | NFkB act STAT3ct inactive | STAT1 act STAT3c inactive
O=C(N/N=C/c1cccs1)c1cc(-c2ccncc2)nc2ccccc12	STAT3 act-1 138 | STAT3 act-2 inactive | NFkB act STAT3ct 125 | STAT1 act STAT3c inactive
O=C(N/N=C/c1ccncc1)c1ccc(NS(=O)(=O)c2cccs2)cc1	none
CSCC[C@H](NC(=O)CCn1nnc2ccccc2c1=O)C(=O)O	STAT3 act-1 139 | STAT3 act-2 inactive | NFkB act STAT3ct inactive | STAT1 act STAT3c inactive
O=C(COC(=O)c1ccc2c(c1)C(=O)N(Cc1ccncc1)C2=O)Nc1ccccc1[N+](=O)[O-]	STAT3 act-1 138 | STAT3 act-2 147 | NFkB act STAT3ct inactive | STAT1 act STAT3c inactive
O=C(Cn1c(O)c(/C=C2\C=Nc3ccc(Br)cc32)sc1=O)N1CCCC1	none
O=C(COc1c(Br)cc(Br)c2cccnc12)N1CCCCC1	none
CC(=O)Nc1ccc(S(=O)(=O)Nc2nc3ccccc3nc2N2CCc3ccccc3C2)cc1	STAT3 act-1 137 | STAT3 act-2 140 | NFkB act STAT3ct inactive | STAT1 act STAT3c inactive
Clc1cccc(N/N=C(\Cc2nc3ccccc3[nH]2)c2ccccc2)c1	none
Cc1cccc(NC(=O)c2ccc(S(=O)(=O)N(C)C)cc2)n1	none
Cc1ccccc1S(=O)(=O)Nc1nc2ccccc2nc1N1CCc2ccccc2C1	STAT3 act-1 136 | STAT3 act-2 135 | NFkB act STAT3ct inactive | STAT1 act STAT3c inactive
COc1cc(C)ccc1OCCCOc1ccccc1Br	none
OC1(Cc2ccccc2)CCNCC1	none (no result: STAT3 act-1, STAT3 blocker, STAT1 inh)
COc1ccc(Cl)cc1N1C(=N)SCC1=O	none
CC(C)CC(=O)N1CC(C)N(C(=O)CC(C)C)CC1C (stereo not given)	none
O=C(c1ccccc1)N1CCCC(c2nc3c(nnn3Cc3ccccc3)c(=O)[nH]2)C1 (stereo not given)	STAT3 act-1 148 | STAT3 act-2 inactive | NFkB act STAT3ct inactive | STAT1 act STAT3c inactive
COc1ccc(NC(=O)c2cc3c(s2)CCC(C)C3)cc1S(=O)(=O)N1CCOCC1 (stereo not given)	none
CCN(CC)S(=O)(=O)N1CCN(S(=O)(=O)N2CCOCC2)CC1	none
Cn1ncc(Br)c1C(=O)Nc1c(F)c(F)cc(F)c1F	STAT3 act-1 139 | STAT3 act-2 137 | NFkB act STAT3ct inactive | STAT1 act STAT3c 148
